pEC50: −log10 of the molar value. In brackets after ≈: the same amount, converted by molar mass. Activity calls are given as the source filed them.
Key:
[1] = Intrinsic clearance in human liver microsomes assessed as NADPH-dependent metabolism per mg protein at 1 uM in presence of NADPH by LC-MS/MS analysis; assay type: ADME, Microsome
[2] = Apparent permeability from basolateral to apical side in human Caco2 cells measured after 20 to 80 mins by LC-MS/MS analysis; assay type: ADME, cell-based; conditions: caco-2
[3] = Half life in human plasma at 1 uM by LC-MS/MS analysis; assay type: ADME, cell-free
[4] = system: Hepatitis B virus; experiment: Binding affinity to HBV dimeric capsid protein C150 mutant expressed in Escherichia coli BL21 (DE3) at 20 uM by Sypro orange staining based RT-PCR analysis
[5] = Apparent permeability from apical to basolateral side in human Caco2 cells measured after 20 to 80 mins by LC-MS/MS analysis; assay type: ADME, cell-based; conditions: caco-2
[6] = Oral bioavailability in CD-1 mouse at 10 mg/kg by LC-MS/MS analysis; assay type: ADME, organism-based; conditions: in vivo
Method in brief: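 Male CD-1 mice (25–35 g), n = 4 per route; typical doses 2 mg/kg IV and 10 mg/kg PO in DPBS with up to 42% 2-hydroxypropyl-β-cyclodextrin; serial saphenous blood to 24 h (8 points); plasma by LC-MS/MS; non-compartmental analysis; F = (AUCpo/AUCiv)×(Doseiv/Dosepo).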

[7] = Intrinsic clearance in mouse liver microsomes assessed as glucuronidation per mg protein at 1 uM in presence of UDPGA by LC-MS/MS analysis; assay type: ADME, Microsome
Method in brief: (§1)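 Glucuronidation: typically 1 μM compound with 0.5 mg/mL microsomal protein, alamethicin 50 μg/mg protein, 1 mM MgCl2, 5 mM UDPGA in 0.1 M potassium phosphate pH 7.4, 37 °C; timed aliquots quenched in acetonitrile; LC-MS/MS gives CLint (μl/min/mg protein); triplicate; 7-hydroxycoumarin positive control.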

[8] = Stability in Dulbecco's phosphate buffered saline assessed as parent compound remaining at 1 uM after 24 hrs by LC-MS/MS analysis; assay type: physicochemical; conditions: read-out: Stability
Method in brief: (§2)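 Compound, typically 1 μM final, incubated in DPBS at 37 °C in triplicate; samples at 0, 1, 3, 6, 24 h quenched with 3 volumes acetonitrile containing internal standard; parent measured by LC-MS/MS.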

[9] = system: Hepatitis B virus; experiment: Disruption of HBV dimeric capsid protein C150 mutant assembly expressed in Escherichia coli BL21 (DE3) assessed as increase in capsid assembly at 20 uM by Sypro orange staining based RT-PCR analysis
[10] = Intrinsic clearance in human liver microsomes assessed as glucuronidation per mg protein at 1 uM in presence of UDPGA by LC-MS/MS analysis; assay type: ADME, Microsome; method in brief: as §1
[11] = Protein binding in human plasma at 5 uM incubated for 5 hrs by LC-MS/MS-based equilibrium dialysis method; assay type: ADME, cell-free
Method in brief: (§3)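 Equilibrium dialysis in duplicate: compound spiked at 5 μM into normal human or mouse plasma, dialyzed against DPBS 5 h at 37 °C; both chambers sampled and quenched in acetonitrile with internal standard; LC-MS/MS gives percent bound.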

[12] = system: HepG2; experiment: (§4) Cytotoxicity against human HepG2 cells assessed as reduction in cell viability incubated for 2 days prior to compound washout followed by compound redosing and measured after 2 days by XTT assay; assay type: cell-based; conditions: hepg2, 48 h
[13] = Protein binding in mouse plasma at 5 uM incubated for 5 hrs by LC-MS/MS-based equilibrium dialysis method; assay type: ADME, cell-free; method in brief: as §3
[14] = Half life in mouse plasma at 1 uM by LC-MS/MS analysis; assay type: ADME, cell-free
[15] = system: Hepatitis B virus; experiment: Disruption of HBV dimeric capsid protein C150 mutant assembly expressed in Escherichia coli BL21 (DE3) assessed as increase in capsid aggregation after 1 hr by uranyl acetate staining based transmission electron microscopic analysis
Method in brief: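 Purified C150 dimer (18 μM) in bicarbonate buffer, with compound or 1% DMSO, assembled by adding an equal volume of 100 mM HEPES pH 7.5, 1 M NaCl, 1 h at room temperature. Assemblies adsorbed to glow-discharged carbon-coated copper grids, negatively stained with 2% uranyl acetate and imaged by TEM for aggregates versus DMSO control.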

[16] = Thermodynamic aqueous solubility in Dulbecco's phosphate buffered saline using solid sample incubated for 72 hrs under shaking condition by LC-MS/MS analysis; assay type: physicochemical; conditions: read-out: Therm_solubility
[17] = Intrinsic clearance in mouse liver microsomes assessed as NADPH-dependent metabolism per mg protein at 1 uM in presence of NADPH by LC-MS/MS analysis; assay type: ADME, Microsome
[18] = system: Hepatitis B virus; experiment: Antiviral activity against HBV infected in human HepAD38 cells assessed as reduction in total DNA production incubated for 2 days prior to compound washout followed by compound redosing and measured after 2 days by dot-blot analysis; assay type: functional, organism-based
Method in brief: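 HepAD38 cells seeded at 3 × 10^4/well in tetracycline medium; next day washed twice with PBS and given tet-free complete medium with 2-fold serial dilutions, 1% final DMSO, replaced with fresh compound medium after 2 days. After 2 more days cells lysed (NP-40), DNA alkali-denatured, dot-blotted, probed with DIG-labelled HBV probe; chemiluminescence densitometry, variable-slope fit; mean ± SD of ≥2 experiments.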

[19] = Half life in Dulbecco's phosphate buffered saline at 1 uM by LC-MS/MS analysis; assay type: physicochemical; method in brief: as §2
[20] = as §4; assay type: cell-based; conditions: HepG2 cells

| SMILES | Microsomal intrinsic clearance [1] [µL/min] | Papp [2] [×10⁻⁶ cm/s] | t1/2 [3] [h] | Activity [4] | Papp [5] [×10⁻⁶ cm/s] | intrinsic clearance (CLint) [7] [µL/min] | remaining at 24 h, 1 µM [8] [%] | intrinsic clearance (CLint) [10] [µL/min] | PPB [11] [%] | CC50 [12] [µM] | PPB [13] [%] | t1/2 [14] [h] | solubility thermodynamic at 72 h [16] [µM] | intrinsic clearance per mg protein [17] [µL/min] | pEC50 [18] | further results |
| --- | --- | --- | --- | --- | --- | --- | --- | --- | --- | --- | --- | --- | --- | --- | --- | --- |
| Cc1cc(NC(=O)c2sc(N)c(C(N)=O)c2C)ccc1F | 14 | 26.9 | > 24 | Active | 18.6 | 5.2 | > 90 | < 0.1 | 91 | > 100 | 82 | > 24 | 31 (≈ 9.53 µg/mL) | 92 |  | F ([6]; mouse): 11%; Activity [9]: Active; Activity [15]: Active |
| Cc1c(C(=O)Nc2ccc(F)c(F)c2)sc(N)c1C(N)=O | 3.4 | 27.6 | > 24 | Active | 24.8 | 5.2 | > 90 | < 0.1 | 86 | > 100 | 80 | > 24 | 11 (≈ 3.42 µg/mL) | 25 |  |  |
| Cc1c(C(=O)Nc2ccccc2)sc(N)c1C(N)=O | 5 |  | > 24 | Active |  | 4.4 | > 90 | 2 | 86 | > 100 | 50 | > 24 | 19 (≈ 5.23 µg/mL) | 18 | 5.47 | bioavailability ([6]; CD-1, mouse): 31 to 34%; half-life at 1 µM [19]: > 24 h |
| Cc1c(C(=O)Nc2ccccc2)sc(N)c1C(N)=S |  |  |  | Active |  |  |  |  |  |  |  |  |  |  | < 5.00 | CC50 at 48 h [20]: > 100 µM |

Reference: ChEMBL document CHEMBL4411305, “5-Aminothiophene-2,4-dicarboxamide analogues as hepatitis B virus capsid assembly effectors” (Eur J Med Chem, 2019)
